Screening data deposited in PubChem by The Scripps Research Institute Molecular Screening Center.
TAAR1 antag = human TAAR1 antagonism; Q96RJ0; CHO RD-HGA16 TAAR1, Fluo-8 calcium fluorescence, antagonist; inhibition, % at 3 µM; hit rate 1.5% among 360,000; AID 624466;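 active = inhibition above a per-plate cutoff, the mean inhibition of test compounds on that plate plus 3 SD, cut at about 49% in these data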
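Test system: RD-HGA16 CHO cells with stable hTAAR1 and Gα16 / Probe or stimulus: EC80 β-phenethylamine stimulus / Times: seeding 17-24 h prior, 75-min 37 °C, 30-min RT dye loading / Detection: Fluo-8 calcium-sensitive fluorescence / Read-out basis: % inhibition scaled between DMSO and EC80 PEA controls / Repeats: singlicate, one well per test compound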
OX1R antag-1 = OX1R (human) antagonism; AID 485270; OX1R-expressing cells, FRET antagonist read-out; inhibition, % at 6.6 µM; hit rate 1.8% among 330,000; in the data active = inhibition mostly above about 38%, no sharp cut-off; inactive = mostly below about 40%
Target sequence (O43613 whole entry, looked up): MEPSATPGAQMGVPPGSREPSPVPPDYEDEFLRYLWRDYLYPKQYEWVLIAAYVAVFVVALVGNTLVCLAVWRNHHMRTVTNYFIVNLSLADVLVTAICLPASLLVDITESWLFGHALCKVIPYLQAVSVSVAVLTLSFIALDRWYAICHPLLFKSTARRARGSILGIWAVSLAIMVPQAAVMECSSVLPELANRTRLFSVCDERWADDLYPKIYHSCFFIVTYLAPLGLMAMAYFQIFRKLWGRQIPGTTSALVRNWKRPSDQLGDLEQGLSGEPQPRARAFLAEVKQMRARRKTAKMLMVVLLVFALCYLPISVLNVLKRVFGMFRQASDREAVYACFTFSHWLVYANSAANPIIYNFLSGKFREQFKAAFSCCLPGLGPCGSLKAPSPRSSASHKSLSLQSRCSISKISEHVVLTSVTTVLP
OX1R antag-2 = human HCRTR1 antagonism | O43613 | CHO/OX1R cells, Fluo-8 calcium fluorescence, orexin A | inhibition, % at 5 µM | hit rate 0.43% among 330,000;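 active = inhibition above its plate's threshold, mean inhibition of all tested compounds on the plate plus 3 SD, cut at about 37% in these data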
GPR7 antagonist = blocks human GPR7 receptor signaling | P48145 | GPR7-expressing cells, fluorescence antagonist assay | inhibition, % at 4.4 µM | hit rate 1.1% among 290,000 | AID 1861; in the data active = inhibition above about 16%, passing the limit was not always enough;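 note: cells stimulated with the agonist NPW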
TAAR1 agonist = agonists of human TAAR1. Q96RJ0. hit rate 0.99% among 360,000. CHO RD-HGA16 TAAR1, Fluo-8 calcium fluorescence; vehicle wells 0%, saturating PEA agonist 100%. activation, % at 3 µM;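 active = activation above the mean activation of all test compounds in the run plus 3 SD, cut at about 38% in these data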
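System: CHO-derived RD-HGA16 cells with stable Gα16 and human TAAR1. Times: 17-24 h plating, Fluo-8 75 min 37 °C, 30 min RT. Measured by: calcium-sensitive Fluo-8 signal, excitation 470-495, emission 515-575 nm. Read-out basis: % activation relative to PEA EC100 response. Control set: DMSO and PEA EC100. Repeats: no replicates (n 1).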
CHO parental Ca = counter-screen for OX1R antagonists: effect in parental CHO cells; parental CHO-K1, ATP-induced calcium, Fluo-8 fluorescence; inhibition, % at 5.6 µM; hit rate 0.63% among 330,000; AID 463079;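 active = inhibition above that plate's mean sample inhibition plus 3 SD, cut at about 26% in these data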
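Assay system: parental CHO cells; Read-out basis: percent inhibition of ATP-evoked calcium rise, normalized to controls; Benchmarks: ATP and no-ATP DMSO wells; Compound dosing: single nominal dose of 5.6 µM per compound; Signal: Fluo-8 calcium dye fluorescence; Also added: ATP as calcium-mobilizing challenge; Repeats: singlicate.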
Hits are given with their value; 0 = inactive; - = not tested or not shown. In the library only some 4.6% were active in any assay of this set; here they are far more common.

SMILES	TAAR1 antag	OX1R antag-1	OX1R antag-2	GPR7 antagonist	TAAR1 agonist	CHO parental Ca
Cc1ccc(S(=O)(=O)N2CCOCC2)cc1NC(=O)c1cc(-c2ccccn2)nc2ccccc12	49	0	0	0	0	0
COc1ccc(NC(=S)N(CCc2ccc(OC)c(OC)c2)Cc2ccccn2)cc1	0	0	0	0	0	0
Cc1csc2c(N3CCN(C(=O)NC(C)(C)C)CC3)ncnc12	0	0	0	0	0	0
COc1ccc(C(=O)N/N=C/c2ccc(OC)c(CN3CCc4cc(OC)c(OC)cc4C3C)c2)cc1 (configuration not stated)	0	0	0	0	0	0
O=C(CSc1ccccc1Cl)N1CCC(c2nc3ccccc3s2)CC1	0	0	0	0	0	0
CC(C)OC(=O)CSc1nnc(-c2ccc([N+](=O)[O-])cc2)o1	0	65	0	0	0	0
C=CCN1C(=Nc2cccnc2)SCC1(O)c1ccc(C)cc1 (configuration not stated)	-	0	0	0	-	36.7
CCN(c1ccccc1)S(=O)(=O)c1ccc(C(=O)N2CC(C)CC(C)C2)cc1 (configuration not stated)	0	0	0	-	0	0
N#Cc1cc(Oc2cccc3cccnc23)c(-n2nnc3ccccc32)cc1C#N	0	0	46	0	0	0
NC(=O)CN1C(=O)C(O)(CC(=O)c2ccccc2O)c2ccccc21 (configuration not stated)	0	55.6	0	0	0	0
Cc1cccc(C)c1NC(=O)COC(=O)c1c2c(nc3ccccc13)/C(=C\c1ccc3c(c1)OCO3)CCC2	53	0	0	0	0	0
Cn1nnnc1SCC(=O)Nc1ccccc1-c1ccccc1	0	0	0	16	0	0
CCOc1ccc(NC(=O)CN(C)C(=O)c2cc(-c3ccco3)nc3ccccc23)cc1OCC	52.0	-	-	-	0	-
Cc1ccc(NC(=O)C(C)c2ccc([N+](=O)[O-])cc2)cc1Cl (configuration not stated)	0	0	0	40.1	0	0
CCOC(=O)C(=O)NC1CC=CCC1c1ccc2c(c1)OCO2 (configuration not stated)	0	-	-	-	0	-
CC(=O)Nc1cccc(NC(=O)CSc2ccc(-c3ccccn3)nn2)c1	0	0	0	0	0	0
Cc1ccsc1C(=O)Nc1ccc(OCc2ccccc2)cc1	54	0	0	0	0	0
COc1cc(NC(=O)NC2Cc3ccccc3C2)cc(OC)c1	0	0	0	0	0	0
O=C(N/N=C/c1ccc2c(c1)OCO2)c1cccc2ccccc12	0	0	0	0	0	0
CCN(CC)c1cc(NCCO)c([N+](=O)[O-])c2nonc12	0	53.2	0	0	0	0
Cc1ccc(C(=O)NCC(=O)NCC(=O)OCc2ccc(Oc3ccc([N+](=O)[O-])cc3)cc2)cc1	0	0	59	0	0	46
Cc1nnc(N/N=C\c2ccc(-c3ccccc3[N+](=O)[O-])o2)n1N	0	56	0	0	0	0
COc1cc(C(=O)NCc2nnc(SCC(=O)NC3CCCCC3)o2)cc(OC)c1OC	0	0	0	0	0	0
O=C(CNC(=O)c1ccccn1)N=Nc1c(O)[nH]c2ccccc12	0	71	0	0	0	0
CC(=O)OCCNC(=O)c1cc2ccccc2oc1=O	0	70	0	0	0	0
SMILES	TAAR1 antag	OX1R antag-1	OX1R antag-2	GPR7 antagonist	TAAR1 agonist	CHO parental Ca
COc1ccc2c(c1)c(C(C)=O)c(C)n2C	0	0	0	0	0	0
Cc1ccc(C(=O)Nc2ccc(Oc3cccc(C(F)(F)F)c3)nc2)cc1	0	0	0	0	40	0
COCCn1c(C)cc(C(=O)CN2C(=O)NC3(CCCCCC3)C2=O)c1C	0	29.6	0	-	0	0
C[C@H]1CN([C@@H](C)CO)C(=O)c2cccc(NC(=O)C3CC3)c2O[C@H]1CN(C)Cc1ccc(-c2ccccc2)cc1	0	0	0	-	0	0
Oc1c(Br)cc(Br)c2cccnc12	0	-	-	-	0	-
Cc1c(/C=N/NC(=O)c2ccc(O)cc2)c2ccccn2c1C(=O)c1ccc(F)cc1	0	0	0	20	0	0
O=S(=O)(c1ccc(F)cc1F)N1CCCN(c2ccc(C(F)(F)F)cn2)CC1	0	0	0	0	0	0
COc1c(OC(C)=O)ccc(/C=C/c2ccc3ccccc3n2)c1[N+](=O)[O-]	0	42.2	0	0	0	0
Cc1cc(NC(=O)CSc2nnc(-c3ccc([N+](=O)[O-])cc3)o2)no1	0	59	0	0	0	0
CCOC(=O)c1cn(-c2c(Cl)cccc2Cl)c2cc(Cl)c([N+](=O)[O-])cc2c1=O	0	0	0	0	0	0
O=C(Cc1cccs1)Nc1nnc(Cc2ccccc2)s1	0	0	0	0	0	0
O=C(c1ccccc1[N+](=O)[O-])n1cnc2ccccc21	0	0	0	0	0	0
O=C(CN1C(=O)c2ccccc2C1=O)NC1CCCCCC1	0	0	0	0	0	0
Cc1ccc(C(=O)N/N=c2\oc3ccccc3cc2C(N)=O)cc1	0	0	0	0	0	0
CCOc1cc(/C=C2\CCC/C(=C\c3cc(Cl)c(O)c(OCC)c3)C2=O)cc(Cl)c1O	56	75	0	0	0	0
COc1ccccc1NC(=O)Nc1nc(CC(=O)N2CCN(c3ccccc3)CC2)cs1	52	0	0	-	0	0
COc1cc2nc(Nc3ccc(C)c(C)c3)nc(N)c2cc1OC	0	0	0	0	0	0
O=C(Nc1ccc(NC(=O)C2CCCCC2)nc1)c1cccs1	0	0	0	0	0	0
CC(=O)C1=C(C)NC(=S)NC1c1cccc([N+](=O)[O-])c1 (configuration not stated)	0	0	0	0	0	0
COc1cccc(-c2c(C(=O)N/N=C(\C)c3ccncc3)nnn2-c2nonc2N)c1	0	0	0	0	0	0
O=C(COC(=O)c1cccs1)c1ccc2c(c1)OCCO2	0	0	0	0	0	0
CCOc1ccc(S(=O)(=O)Nc2cnc3ccccc3c2)cc1	0	0	0	0	0	34.9
Cc1cccc(C2(c3cccc(C)c3)CC2C(=O)Nc2ccc([N+](=O)[O-])cc2O)c1 (configuration not stated)	58.0	0	0	0	0	0
COC(=O)C1=C(C)N(Cc2ccccc2)C(=NCc2cc(OC)c(OC)c(OC)c2)N[C@H]1c1cccc(F)c1	-	0	0	0	-	0
O=C(OCCOc1cccc(Cl)c1)c1cc(S(=O)(=O)N2CCCCC2)ccc1N1CCOCC1	0	0	0	-	0	37.6
COCCN(CCOC)c1nc(-c2ccccc2)nc2ccccc12	56.2	-	-	0	0	-
CCCn1c(=N)n(CC(O)COc2ccc(C)cc2)c2ccccc21 (configuration not stated)	0	0	0	0	0	0
